Experimental data: ChEMBL document CHEMBL1158765, “Cyclic peroxides derived from the marine sponge Plakortis simplex” (J Nat Prod, 2005)
≈ marks a conversion by molar mass, not a printed value.

What was measured:
Assay type in all cases: functional, cell-based
[1] = Antitumor activity against human UXF 1138L cells
Procedure, shortened: (§1)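 Human tumor cell lines derived from patient tumors grown subcutaneously in NMRI nu/nu mice, cultured as monolayers and exposed to test compounds. Surviving cells were stained with a fluorescent dye. Doubling times 24-35 h. IC50 taken from concentration-dependent T/C values. Where not reached within the test range, IC extrapolated by linear regression if within 3-fold of the highest concentration.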

[2] = Antitumor activity against human RXF 486L cells; procedure, shortened: as §1
[3] = Antitumor activity against human GXF251L cells; conditions: GXF 251L; procedure, shortened: as §1
[4] = Antitumor activity against human LXF 529L cells; procedure, shortened: as §1
[5] = Antitumor activity against human MEXF 642NL cells; procedure, shortened: as §1
[6] = Antitumor activity against human MAXF 401NL cells; procedure, shortened: as §1

## CCCCCC[C@@]1(CC)C=C(CC)[C@@H](CC(=O)OC)OO1 (relative stereo)
[1]
  IC50: 14.4 µg/mL (≈ 48.3 µM)
[2]
  IC50: 14.1 µg/mL (≈ 47.2 µM)
[3]
  IC50: 8.3 µg/mL (≈ 27.8 µM)
[4]
  IC50: 7.7 µg/mL (≈ 25.8 µM)
[5]
  IC50: 7.2 µg/mL (≈ 24.1 µM)

## CCCCC[C@@]1(CC)C=C(CC)[C@@H](CC(=O)OC)OO1 (relative stereo)
[6]
  IC50: > 10 µg/mL
[1]
  IC50: > 10 µg/mL
[2]
  IC50: > 10 µg/mL
[3]
  IC50: > 10 µg/mL
[4]
  IC50: > 10 µg/mL
[5]
  IC50: > 10 µg/mL
